Columns and labels:
[1] = folding enthalpy; higher = less favourable; fluorescence melt of hairpins on a sequencing array, two-state fit; settings: sodium 0.088 M
Summary of the method: (§1)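 Cy3 signals were normalised both to pre-quench Cy3 and to control constructs. They came from library hairpins carrying annealed Cy3 and quencher oligos on a sequenced MiSeq flow cell, imaged in 50 mM Na-HEPES pH 8.0, 25 mM NaCl, in 2.5 °C steps up to 60 °C. Bootstrapped two-state fits gave melting temperature and folding enthalpy, and four replicates were combined by inverse variance. Fitted temperatures were then raised by 9.35 °C to match UV melts.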

[2] = melting temperature; fluorescence melt of hairpins on a sequencing array, two-state fit, raised by 9.35 °C to match UV melts; settings: sodium 0.088 M
Summary of the method: as §1

Sequence	folding enthalpy [1] [kJ/mol]	Tm [2] [°C]
GATCGATTATTCGATC ((((((....))))))	-178	54.2
GGATACGCGAAAGCGTCC (((..(((....))))))	-37.2	33
GCCGGGGCGAAAGCCGGC (((..(((....))))))	-83.7	69
GGACTCGAAAGAGAGTCC ((((((....)))..)))	-169	54.5
GCGAACACTCGC ((((....))))	-98.2	45
GCTGAGCGAAAGCCTAGC (((..((....))..)))	-68.6	48.4
CGTCCGGAAACGGACACG ((((((....)))..)))	-33.9	42.9
GGTGTCGAAAGACATACC ((((((....)))..)))	-58.1	43.5
GCTGTGCGAAAGCAATGC ((..(((....)))..))	-79.9	42.8
GGGAGCCCGAAAGGGCCC (((..(((....))))))	-44.9	58.8
GCTCGTGGAAACATGGGC ((.(.((....)).).))	-71.6	42.9
GCAAGCGAAAGCTCTTGC ((((((....)))..)))	-67.5	43.6
GACTACGAAAGTAGTC ((((((....))))))	-119	66.5
GTACCCGAAAGGGACTAC ((((((....)))..)))	-59.7	45.8
GATCCTGTAGAGGATC ((((((....))))))	-150	55.5
GATCCCCTAGGGGATC ((((((....))))))	-185	66.6
GATCTATATTTAGATC ((((((....))))))	-145	43.1
GATCTTCATTAAGATC ((((((....))))))	-148	41.5
GTTTTGCGAAAGCAAAC (((.(((....))))))	-57.8	46.1
GATCACACCGTGATC ((((((...))))))	-161	60.6
GCTTAGCGAAAGCAACGC ((.(.((....)).).))	-30.8	30.5
GGTTTGGGAAACTAAGCC ((.((.(....).)).))	-56.7	30.2
GATCCCACAGGGGATC ((((((....))))))	-140	61.8
GCAAGTCGAAAGACGTGC (((.(((....))).)))	-167	55.8

Sequence	folding enthalpy [1] [kJ/mol]	Tm [2] [°C]
GCGAGACGAAAGTCCGC (((.(((....))))))	-122	67.2
GAGTGCGAAAGCAAGCTC ((((((....)))..)))	-59.5	43.6
GATCACAAGAGTGATC ((((((....))))))	-139	54.5
GCACTGCGAAAGCCGCGC ((.(.((....)).).))	-87.9	45.4
GACGGCCGAAAGGCTGTC (((.(((....))).)))	-118	68.8
GCATCCGAAAGGAGTGC ((((((....))).)))	-94.2	51.2
GCTCAGCGAAAGCTTCGC ((..(((....)))..))	-52.5	40
GCCCCCGAAAGGGTTGGC ((((((....)))..)))	-75.3	52.6
GCTCACGAAAGTGGAAGC ((((((....)))..)))	-87.6	45.4
GATCTCTCAGAGATC ((((((...))))))	-141	54.2
GCTTACGGAAACGCAAGC ((((.((....)).))))	-185	46
GGTCACGAAAGTGCAACC ((((((....)))..)))	-66.5	38.6
GCGGTCGGAAACAACCGC (((((.(....).)))))	-145	55.1
GCTCTGCGAAAGCACTGC ((..(((....)))..))	-44.9	31.6
CGTTGACGGAAACGTACG (((..(((....))))))	-78.6	43.2
GTTTCGACGAAAGTCAAC (((..(((....))))))	-40.1	22.9
GGCACTGGAAACAATGCC ((((.((....)).))))	-124	42.7
GATCCAACAATGGATC ((((((....))))))	-137	47.1
GGGTGAGGAAACTCACTC (.(((((....))))).)	-74.6	53.9
GTAAGGACGAAAGTCTAC (((..(((....))))))	-36.7	30.2
GCGGGCCCCCGC ((((....))))	-98.2	64.4
GATGATGGAAACATCATC (((((((....)))))))	-188	58.1
GAGGCCGAAAGGCTACTC ((((((....)))..)))	-48.9	42.9
GGCTTCCGAAAGGAGCC (((.(((....))))))	-155	60

Sequence	folding enthalpy [1] [kJ/mol]	Tm [2] [°C]
GTTCTCCGAAAGGAAAC (((.(((....))))))	-66.9	35.8
GTTTTATCGAAAGATAAC (((..(((....))))))	-47.9	29.8
GTGACAGGAAACTGTTAC ((.((((....)))).))	-118	45.4
GGACGGTCGAAAGACTCC (((..(((....))))))	-51.2	29.5
TTAACGAAAGTTAA (((((....)))))	-58.6	41.1
GTATACGAAAGTATAC ((((((....))))))	-119	54.2
GATCAGCCCTCTGATC ((((((....))))))	-148	50.1
GCCCAGCCGAAAGGCGGC (((..(((....))))))	-44.5	62.4
CGTCGGCGGAAACGCACG (((..(((....))))))	-76.4	46.1
GATCAATAAGTTGATC ((((((....))))))	-141	44.4
GATCACGACCGTGATC ((((((....))))))	-193	63.6
GCAGAGCGAAAGCTTTGC (((.(((....))).)))	-223	56.1
GTACCAGGAAACTGGCAC ((.((((....)))).))	-88.3	42.1
GATCGGTGCTCCGATC ((((((....))))))	-171	57.9
GATCTGGCTGCAGATC ((((((....))))))	-152	50
GGGAGTGGAAACACCCCC (((.(((....))).)))	-79.5	49.2
GCACAGCGAAAGCTTTGC (((.(((....))).)))	-173	51.8
GTACGCGGAAACGCATAC (((.(((....))).)))	-82.1	39.9
GATCCGCGCCCGGATC ((((((....))))))	-192	56.5
GATCCATATGTGGATC ((((((....))))))	-160	54.9
GGCAACGAAAGTTGGGCC ((((((....)))..)))	-70.8	44.6
GGCCAGACGAAAGTCGCC (((..(((....))))))	-55.8	54.1
GTTCCCGAAAGGGTGAAC ((((((....)))..)))	-52.2	35.5
GAATTACGAAAGTACTTC (((.(((....))).)))	-84	32.5

Sequence	folding enthalpy [1] [kJ/mol]	Tm [2] [°C]
GATATGGAAACATATC ((((((....))))))	-124	46.1
GGTTACGGAAACGTAGCC ((.((((....)))).))	-120	51.7
GATCTAGAATTAGATC ((((((....))))))	-146	45.2
GATCCTTCGAGGATC ((((((...))))))	-120	54.4
GTGCGAGGAAACTCGCGC (.(((((....))))).)	-76	66.2
GTTGCTACGAAAGTAAAC (((..(((....))))))	-39.5	28.6
GATCCCTTACGGGATC ((((((....))))))	-163	61.5
GATCTGATTCCAGATC ((((((....))))))	-142	48.5
GGTAAGACGAAAGTCACC (((..(((....))))))	-67.8	39.3
GGGGTGGGAAACTACCCC (((((.(....).)))))	-195	55.8
GGGGCTGGAAACGGCTCC ((.((.(....).)).))	-162	48.6
GTTGAAGGAAACTTCGAC ((.((((....)))).))	-136	44.9
GATCCTTGGAGGATC ((((((...))))))	-176	50.4
GCAGAGCCGAAAGGCTGC (((..(((....))))))	-57.7	52.9
GCGACCTTCGC ((((...))))	-106	48.2
GATCACAACTGTGATC ((((((....))))))	-156	58.9
GGTTCCGGAAACGGAGTC (..((((....))))..)	-49	34.1
GCATTGCGAAAGCGAAGC ((.(.((....)).).))	-60.5	38.9
GAGCCACGAAAGTGCCTC (((.(((....))).)))	-70.5	42.1
GGAAGGCGAAAGCCATCC (((.(((....))).)))	-88.5	53.3
GAACTGCGAAAGCAATTC (((.(((....))).)))	-90.9	36.7
